This note sets out measurements from ChEMBL document CHEMBL3763015 (Bioorg Med Chem, 2016).

One data set relates to HeLa. The data set can be described thus: Cytotoxicity against human HeLa cells assessed as cell death at 200 uM by […]. Format: cell-based. The procedure, abridged:
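HeLa cells were grown in DMEM with 5% FBS and 1% penicillin–streptomycin. 100 μl of 5000 cells/ml was seeded and held 24 h at 37 °C, 5% CO2. Compound at 200 μM, with rotenone control, was added for 24 h. WST-8/1-methoxy PMS was added for 2 h, and absorbance read at 450 nm against 630 nm. Result reported as cell death ratio.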
(Tetrazolium dyes change colour on reduction, which living cells bring about.)

Data set [1] addresses Cathepsin B (Bos taurus) (UniProt P07688). The data set can be described thus: Inhibition of bovine spleen cathepsin B using Z-Arg-Arg-MCA as substrate at 1 mM incubated for 10 mins. The procedure, abridged:
(§1)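 10 mU enzyme preincubated 10 min at 40 °C in 50 mM MES pH 6.0 with 2 mM DTT and 0.1% Brij-35. Z-Arg-Arg-MCA and inhibitor in DMSO were then added and incubated 10 min at 40 °C. Reaction stopped with sodium monochloroacetate/acetate buffer, pH 4.3. Screening was at 1.0 mM inhibitor; IC50 runs used 1 nM to 1 mM.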

A further data set addresses Cathepsin B (Bos taurus, UniProt P07688). Nature of the data set: Inhibition of bovine spleen cathepsin B using Z-Arg-Arg-MCA as substrate incubated for 10 mins. The procedure, abridged: as §1
For data set [2], the target named is Cathepsin B (Bos taurus) (UniProt P07688). The data set can be described thus: Competitive inhibition of bovine spleen cathepsin B using Z-Arg-Arg-MCA as substrate incubated for 10 mins by Lineweaver-Burk plot.

Active and inactive are the calls of the source. No cut-off for these calls is given here.

On to `COc1cccc(/C=C/C(=O)N[C@@H](COC(=O)c2ccccc2)C(=O)NC2CCCCC2)c1`, for which the Activity with HeLa was < 20%. On Cathepsin B (Bos taurus) [1], this compound gave an inhibition of 36%.

`COc1cc(/C=C/C(=O)N[C@@H](COC(=O)c2ccccc2)C(=O)NC2CCCCC2)cc(OC)c1OC`: the Activity in the data set on HeLa is < 20%. Further, the inhibition against Cathepsin B (Bos taurus) [1] is 21%.

In the case of `O=C(/C=C/c1ccccc1)N[C@@H](COC(=O)CCc1ccccc1)C(=O)NC1CCCCC1`, the inhibition on Cathepsin B (Bos taurus) [1] was found to be 82%.

Take `O=C(/C=C/c1ccccc1)N[C@@H](COC(=O)c1ccccc1)C(=O)NC1CCCCC1`: the Activity in the data set with HeLa is on record as < 20%. For the same compound, the inhibition against Cathepsin B (Bos taurus) [1] turned out to be 34%.

In turn, `COc1cccc(/C=C/C(=O)N[C@H](COC(=O)c2ccccc2)C(=O)NC2CCCCC2)c1` gave an inhibition on Cathepsin B (Bos taurus) [1] of 44%.

With `COc1cc(/C=C/C(=O)N[C@H](COC(=O)c2ccccc2)C(=O)NC2CCCCC2)cc(OC)c1`, on Cathepsin B (Bos taurus) [1], the inhibition came out at 22%.

As to `COc1cc(/C=C/C(=O)N[C@H](COC(=O)c2ccccc2)C(=O)NC2CCCCC2)cc(OC)c1OC`, on Cathepsin B, the IC50 was 500 µM. The compound also had an inhibition against Cathepsin B (Bos taurus) [1] of 70%.

Take `O=C(/C=C/c1ccccc1)N[C@H](COC(=O)c1ccccc1)C(=O)NC1CCCCC1`: the inhibition result at Cathepsin B (Bos taurus) [1] is “inactive”.

As to `COc1ccc(/C=C/C(=O)N[C@@H](COC(=O)c2ccccc2)C(=O)NC2CCCCC2)cc1OC`, the inhibition against Cathepsin B (Bos taurus) [1] was determined as 88%.

Take `COc1cc(/C=C/C(=O)N[C@@H](COC(=O)c2ccccc2)C(=O)NC2CCCCC2)cc(OC)c1`: the Activity in the data set on HeLa is reported as < 20%. Further, the inhibition entry on Cathepsin B (Bos taurus) [1] is “inactive”.

Regarding `O=C(/C=C/c1ccc(OC(=O)c2ccccc2)cc1)N[C@@H](COC(=O)c1ccccc1)C(=O)NC1CCCCC1`, the Activity in the data set with HeLa was < 20%. The compound also returned an inhibition on Cathepsin B (Bos taurus) [1] of 35%.

Compound `O=C(/C=C/c1ccc(OC(=O)c2ccccc2)cc1)N[C@H](COC(=O)c1ccccc1)C(=O)NC1CCCCC1` showed an inhibition against Cathepsin B (Bos taurus) [1] of 19%.

With `COc1ccccc1/C=C/C(=O)N[C@@H](COC(=O)c1ccccc1)C(=O)NC1CCCCC1`, the IC50 against Cathepsin B was determined as 170 µM. For the same compound, the inhibition against Cathepsin B (Bos taurus) [1] was found to be 67%. The inhibition entry at Cathepsin B (Bos taurus) [2] was “Active”.

A word on the inhibition: it is the percentage by which the read-out fell short of the control. What is called IC50 is the midpoint of a concentration-inhibition curve. A higher IC50 goes with a need for much substance.
